The term inhibition denotes the drop in the measured response relative to a control, in per cent.

The source made the active and inactive calls. No cut-off for these calls is given here.

Consider 14 molecules from ChEMBL document CHEMBL1137554, “Synthesis and biological evaluation of novel cytotoxic azanaphthoquinone annelated pyrrolo oximes” (Bioorg Med Chem Lett, 2007).

Test [1] in a line: (§1) Cytotoxicity against RKOp27 cells after 48 hrs by XTT assay. It counts as functional, cell-based, Homo sapiens. A digest of the protocol: (§2)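 XTT tetrazolium proliferation assay with 48 h compound exposure. IC50 was obtained by nonlinear regression from at least two independent experiments and reported as mean ± standard deviation.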
For orientation: Tetrazolium dyes change colour on reduction, which living cells bring about.

A short description of test [2]: Cytotoxicity against KB/HeLa cells after 48 hrs by XTT assay. The format is functional, cell-based, Homo sapiens. A digest of the protocol: as §2
Another test relates to SK-OV-3. The test is described as follows: Cytotoxicity against SKOV3 cells after 48 hrs by XTT assay. The format is functional, cell-based, Homo sapiens. The following applies: for Activity: Homo sapiens. An outline of the steps:
as §2

The next test deals with NCI-H460. The test is described as follows: Cytotoxicity against NCIH460 cells after 48 hrs by XTT assay. It counts as functional, cell-based, Homo sapiens. The note with it: for Activity: Homo sapiens. An outline of the steps: as §2
A further test relates to SF-268. The experiment in a line: Cytotoxicity against SF268 cells after 48 hrs by XTT assay. The note with it: for Activity: Homo sapiens. It counts as functional, cell-based, Homo sapiens. An outline of the steps: as §2
In another test the test system is RKOp27. The test is described as §1. The format is functional, cell-based. The note with it: Homo sapiens. A digest of the protocol:
as §2

Test [3] in a line: Cytotoxicity against KB/HeLa cells at 3.16 ug/ml after 48 hrs by XTT assay. The format is functional. The note with it: Homo sapiens.
The test system of test [4] is P388. The experiment in a line: Cytotoxicity against P388 cells by XTT assay. It counts as functional, Mus musculus. An outline of the steps:
as §2

The test system of test [5] is P388. The test is described as follows: Cytotoxicity against adriamycin-resistant P388 Cells by XTT assay. It counts as functional, Mus musculus. A digest of the protocol: as §2
For test [6], the system named is L1210. The test is described as follows: Cytotoxicity against vincristine-resistant L1210 cells by XTT assay. The format is functional, Mus musculus. An outline of the steps:
as §2

Test [7] can be described thus: Cytotoxicity against multidrug resistant LT12 cells by XTT assay. It counts as functional, Rattus norvegicus. An outline of the steps:
as §2

The nature of test [8]: Cytotoxicity against LT12 cells by XTT assay. The format is functional, Rattus norvegicus. A digest of the protocol: as §2
The subject of test [9] is L1210. The test is described as follows: Cytotoxicity against L1210 cells by XTT assay. The format is functional, Mus musculus. A digest of the protocol:
as §2

Test [10] deals with U-937. The test is described as follows: (§3) Effect on apoptosis in U937 cells assessed as increase in caspase 3 activation at <=10 uM after 24 hrs. It counts as functional, cell-based. The following applies: Homo sapiens. An outline of the steps:
(§4)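 U937 cells were treated for 24 h at up to 10 μM. Caspase 3/7 activity was then measured by cleavage of a DEVD rhodamine-110 substrate.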

Test [11] is described as follows: Cell cycle arrest at G2/M phase in KB/HeLa cells after 24 hrs. The format is functional, cell-based. The note with it: Homo sapiens. An outline of the steps: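 KB/HeLa cells were exposed to several concentrations for 24 h alongside untreated reference cells. They were then stained with propidium iodide and analysed by flow cytometry for cell-cycle phase distribution.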

In test [12] the test system is U-937. The description is as §3. The format is functional, cell-based. The following applies: Homo sapiens. A digest of the protocol:
as §4
This is another data set of the same source.

Regarding `CCOC(=O)CO/N=C1/c2ccncc2C(=O)c2c1ccn2CCN(C)C`, the IC50 (in test [1]; in test [2]; with SK-OV-3; in the test on NCI-H460; in the test on SF-268) was greater than 12 µmol throughout.
Take `CN(C)CCO/N=C1/c2ccncc2C(=O)c2cn(CCN(C)C)cc21`: the outcome in the test with RKOp27, in the test with SK-OV-3, with NCI-H460 and with SF-268 was inactive. This molecule also registered an inhibition at 3.16 µg/mL in test [3] of less than 50%.
For the molecule `CN(C)CCn1cc2c(c1)/C(=N\OCCO)c1ccncc1C2=O`, the outcome with RKOp27, in the test on SK-OV-3, in the test with NCI-H460 and with SF-268 was inactive. Moreover, the inhibition at 3.16 µg/mL in [3] was less than 50%.
Consider `CCOC(=O)CO/N=C1/c2ccncc2C(=O)c2cn(CCN(C)C)cc21`, for which the outcome in the test with RKOp27, in the test with SK-OV-3, in the test with NCI-H460 and with SF-268 was inactive. In test [3], this molecule gave an inhibition at 3.16 µg/mL of less than 50%.
For the molecule `CN(C)CCn1ccc2c1C(=O)c1cnccc1/C2=N/O`, the IC50 (in test [1]; in [2]; with SK-OV-3; with NCI-H460; in the test on SF-268) was greater than 12 µmol throughout.
Consider `CO/N=C1/c2ccncc2C(=O)c2cn(CCN(C)C)cc21`, for which the result in the test on RKOp27, with SK-OV-3, with NCI-H460 and with SF-268 was inactive. In test [3], the inhibition at 3.16 µg/mL is less than 50%.
As for `CN(C)CCn1ccc2c1C(=O)c1cnccc1C2=O`, the IC50 in [1] came to 2.35 µmol; in test [2], 11.04 µmol; in the test on SK-OV-3, 13.87 µmol; in the test on NCI-H460, 3.84 µmol; with SF-268, 4.71 µmol.
Taken in the same sequence, the figures for `CO/N=C1/c2ccncc2C(=O)c2c1ccn2CCN(C)C` were 1.16 µmol, 1.21 µmol, 2.24 µmol, 0.79 µmol and 2.43 µmol.
Regarding `CC(=O)O[C@H]1C(=O)[C@@]2(C)[C@H]([C@H](OC(=O)c3ccccc3)[C@]3(O)C[C@H](OC(=O)[C@H](O)[C@@H](NC(=O)c4ccccc4)c4ccccc4)C(C)=C1C3(C)C)[C@]1(OC(C)=O)CO[C@@H]1C[C@@H]2O` [PACLITAXEL], the Activity was 0.038 µM with P388 [4]; greater than 3.4 µM with P388 [5]; greater than 3.4 µM in the test on L1210 [6]; 0.368 µM in test [7]; 0.005 µM in test [8]; 0.052 µM in the test on L1210 [9].
For `CN(C)CCn1cc2c(c1)C(=O)c1cnccc1C2=O`, the result with RKOp27, in the test with NCI-H460 and in the test with SF-268 was inactive. Moreover, the IC50 entry with SK-OV-3 is reported as “Not Active”. Also, the inhibition at 3.16 µg/mL in test [3] is less than 50%.
In the case of `CN(C)CCn1ccc2c1C(=O)c1cnccc1/C2=N/OCCO`, the Activity in the test with P388 [4] stood at 0.02 µM; in the test with P388 [5] it was 0.5 µM; in the test on L1210 [6] it was 0.16 µM; in test [7], 0.16 µM; in test [8], 0.04 µM; with L1210 [9] it was 0.07 µM. Moreover, the IC50 in test [1] came out at 0.17 µmol; in test [2], 0.66 µmol; in the test on SK-OV-3, 0.48 µmol; with NCI-H460, 0.13 µmol; in the test with SF-268 it was 1.39 µmol. Also, the result (in the test on U-937 [10]; in test [11]; in the test with U-937 [12]) was Active.
Take `CN(C)CCn1cc2c(c1)/C(=N\O)c1ccncc1C2=O`: the outcome with RKOp27, in the test with SK-OV-3, in the test with NCI-H460 and in the test with SF-268 was inactive. The molecule also had an inhibition at 3.16 µg/mL in test [3] of less than 50%.
Consider `COc1cccc2c1C(=O)c1c(O)c3c(c(O)c1C2=O)C[C@@](O)(C(=O)CO)C[C@@H]3O[C@H]1C[C@H](N)[C@H](O)[C@H](C)O1` [DOXORUBICIN], for which the Activity in the test on P388 [4] is 0.52 µM; in the test with P388 [5], greater than 3.4 µM; in the test with L1210 [6], greater than 3.4 µM; in [7], greater than 3.4 µM; in test [8], 0.031 µM; with L1210 [9], 0.221 µM.
`CN(C)CCO/N=C1/c2ccncc2C(=O)c2c1ccn2CCN(C)C`: the Activity in the test on P388 [4] is 0.02 µM; with P388 [5] it was 0.4 µM; in the test with L1210 [6] it was 0.11 µM; in test [7], 0.07 µM; in test [8], 0.03 µM; in the test with L1210 [9], 0.05 µM. Besides, the IC50 came to 0.41 µmol in test [1]; 0.67 µmol in test [2]; 0.94 µmol in the test on SK-OV-3; 0.23 µmol in the test on NCI-H460; 1.23 µmol in the test with SF-268. For the same molecule, the result (with U-937 [10]; in [11]; in the test with U-937 [12]) was Active.
